This is an account of results in ChEMBL document CHEMBL4706565, “Anti-glioma effects of 2-aminothiophene-3-carboxamide derivatives, ANO1 channel blockers” (Eur J Med Chem, 2020).

Active and inactive are the calls of the source. No cut-off for these calls is given here.

Data set [1] concerns U-251. The experiment in a line: Antiproliferative activity against human U251 cells overexpressing ANO1 assessed as reduction in cell viability measured after 72 hrs by Celltiter-glo assay. Type of data set: functional. The procedure, abridged: (§1)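 5.0×10^3 cells/well seeded, overnight, then compounds added as 1:4 serial dilutions in DMSO; viability read after 72 h with CellTiter-Glo luminescence. GI50 from fitted dose-response curves; triplicate wells, SD from three independent experiments. DMEM for U251 and U138, MEM for U87MG, both with 10% FBS and pen/strep, 37 °C, 5% CO2.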
On the technique in general: Cellular ATP, detected with luciferase, serves as a proxy for viable cell number.

The nature of data set [2]: Antiproliferative activity against mouse primary astrocytes assessed as reduction in cell viability at 100 uM measured after 72 hrs by Celltiter-Glo luminescent assay. The format is cell-based, Astrocyte. In short, it runs like this: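 Primary astrocytes isolated from adult mouse brain by a previously reported method. 5.0×10^3 cells/well, compound as 1:4 serial DMSO dilutions, CellTiter-Glo viability at 72 h.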

Data set [3] has as its system U-251. The data set is described as follows: Inhibition of colony formation in human U251 cells at 10 uM incubated for 14 days by crystal violet dye based assay. Type of data set: functional. In short, it runs like this: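 Colonies stained 24 h with crystal violet in methanol/formaldehyde/PBS, washed, extracted with 10% acetic acid and read at A570 nm. Compared against DMSO control.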

Data set [4] concerns U-251. The experiment in a line: Inhibition of anchorage-independent colony formation in human U251 cells at 10 uM incubated for 14 days by crystal violet staining based soft agar colony formation assay. The format is functional, cell-based. Conditions: time 14.0 day. The procedure, abridged:
(§2)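 Soft agar assay: 2.0×10^3 U251 cells in complete medium with 0.3% agar over a 0.6% bottom agar layer. Treated with compounds at 1-100 μM for 14 days, 37 °C, 5% CO2. Colonies stained with crystal violet for 24 h, whole wells photographed and colonies counted against DMSO control; n = 3.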

In data set [5] the test system is U138-MG. The data set is described as follows: Antiproliferative activity against human U138 cells overexpressing ANO1 assessed as reduction in cell viability measured after 72 hrs by Celltiter-glo assay. The format is functional. The procedure, abridged:
as §1

The subject of the next data set is U-87 MG. The experiment in a line: Antiproliferative activity against human U87MG cells overexpressing ANO1 assessed as reduction in cell viability at 100 uM measured after 72 hrs by Celltiter-glo assay. The format is functional, U-87MG ATCC. In short, it runs like this: as §1
Data set [6] addresses T1, Anoctamin-1 (Mus musculus, UniProt Q8BHY3).
T1 sequence (Q8BHY3 whole entry): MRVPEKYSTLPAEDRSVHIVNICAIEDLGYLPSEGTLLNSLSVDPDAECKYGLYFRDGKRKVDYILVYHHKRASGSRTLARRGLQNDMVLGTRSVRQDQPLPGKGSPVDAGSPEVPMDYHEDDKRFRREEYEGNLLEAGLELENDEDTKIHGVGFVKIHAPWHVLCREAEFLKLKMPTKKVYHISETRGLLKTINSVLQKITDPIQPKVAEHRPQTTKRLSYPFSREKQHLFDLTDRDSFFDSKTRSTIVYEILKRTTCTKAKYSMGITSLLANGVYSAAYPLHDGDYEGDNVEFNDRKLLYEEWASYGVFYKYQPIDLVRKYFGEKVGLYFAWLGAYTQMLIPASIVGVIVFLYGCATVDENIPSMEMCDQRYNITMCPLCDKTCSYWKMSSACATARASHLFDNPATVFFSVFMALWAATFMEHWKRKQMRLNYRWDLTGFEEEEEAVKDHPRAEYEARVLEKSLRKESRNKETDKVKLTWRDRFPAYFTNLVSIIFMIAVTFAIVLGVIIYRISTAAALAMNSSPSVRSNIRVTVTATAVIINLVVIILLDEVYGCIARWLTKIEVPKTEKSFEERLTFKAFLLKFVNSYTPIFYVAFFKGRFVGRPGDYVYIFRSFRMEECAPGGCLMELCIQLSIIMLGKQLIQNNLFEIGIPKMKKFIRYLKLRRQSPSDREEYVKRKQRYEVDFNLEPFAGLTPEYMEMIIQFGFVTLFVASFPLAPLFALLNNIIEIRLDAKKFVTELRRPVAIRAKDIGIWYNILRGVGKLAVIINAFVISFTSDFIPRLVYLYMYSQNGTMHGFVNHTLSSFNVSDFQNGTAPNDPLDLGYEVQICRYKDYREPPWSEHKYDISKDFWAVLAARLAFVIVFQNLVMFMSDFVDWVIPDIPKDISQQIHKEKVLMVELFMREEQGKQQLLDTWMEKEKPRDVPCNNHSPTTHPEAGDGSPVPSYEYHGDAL
The data set is described as follows: Inhibition of GFP-fused mouse ANO1 channel expressed in HEK293A cells assessed as inhibition of ATP-induced channel current amplitude at membrane potential of +80 mV by patch clamp electrophysiology assay. Type of data set: cell-based, HEK293-A. In short, it runs like this:
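Whole-cell recording at room temperature in HEK293A cells transfected with GFP-mANO1, GFP-mANO2 or GFP-mTTYH1. 1 s ramps from +80 to -80 mV, holding potential -10 mV. For ANO1/ANO2: pipette CsCl 146 mM with Ca-EGTA-NMDG, pH 7.3; bath NaCl-based, pH 7.3. For TTYH1: Tris-aspartate pipette (pH 7.2) and Tris-HCl bath (pH 7.4), with […] and BaCl2 added to block K+ channels, and hypotonic (220 mOsm/kg) bath. Washout recordings assessed reversibility.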
On the technique in general: In patch-clamp work, channel activity is measured electrically.

In data set [7] the test system is U-251. The data set is described as follows: Inhibition of cell invasion in human U251 cells at 10 uM incubated for 48 hrs by Boyden chamber method. The format is functional. The procedure, abridged: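 Boyden chamber invasion: U251 cells serum-starved 24 h, then 2.5×10^5 cells seeded in 8-μm ECMatrix-coated transwells. Treated with compound at 1 or 10 μM for 48 h at 37 °C. Invasion ratio from relative fluorescence.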

Data set [8] concerns U-251. The data set is described as follows: Inhibition of cell migration in human U251 cells at 10 uM incubated for 18 hrs by wound healing assay. Type of data set: functional. The procedure, abridged:
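U251 monolayer, 2.0×10^5 cells/well, plated overnight, then scratched and washed with PBS. Wound area imaged before and after incubation; migration ratio taken from migrated area. One-way ANOVA.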

Data set [9] relates to U-251. The data set is described as follows: Inhibition of anchorage-independent colony formation in human U251 cells at 30 uM incubated for 14 days by crystal violet staining based soft agar colony formation assay. The format is functional, cell-based. Conditions: time 14.0 day. The procedure, abridged:
as §2

Data set [10] concerns U-251. The experiment in a line: Inhibition of anchorage-independent colony formation in human U251 cells at 100 uM incubated for 14 days by crystal violet staining based soft agar colony formation assay. The format is functional. In short, it runs like this:
as §2

The target of data set [11] is T2, Anoctamin-1 (Homo sapiens, UniProt Q5XXA6).
T2 sequence (Q5XXA6 whole entry): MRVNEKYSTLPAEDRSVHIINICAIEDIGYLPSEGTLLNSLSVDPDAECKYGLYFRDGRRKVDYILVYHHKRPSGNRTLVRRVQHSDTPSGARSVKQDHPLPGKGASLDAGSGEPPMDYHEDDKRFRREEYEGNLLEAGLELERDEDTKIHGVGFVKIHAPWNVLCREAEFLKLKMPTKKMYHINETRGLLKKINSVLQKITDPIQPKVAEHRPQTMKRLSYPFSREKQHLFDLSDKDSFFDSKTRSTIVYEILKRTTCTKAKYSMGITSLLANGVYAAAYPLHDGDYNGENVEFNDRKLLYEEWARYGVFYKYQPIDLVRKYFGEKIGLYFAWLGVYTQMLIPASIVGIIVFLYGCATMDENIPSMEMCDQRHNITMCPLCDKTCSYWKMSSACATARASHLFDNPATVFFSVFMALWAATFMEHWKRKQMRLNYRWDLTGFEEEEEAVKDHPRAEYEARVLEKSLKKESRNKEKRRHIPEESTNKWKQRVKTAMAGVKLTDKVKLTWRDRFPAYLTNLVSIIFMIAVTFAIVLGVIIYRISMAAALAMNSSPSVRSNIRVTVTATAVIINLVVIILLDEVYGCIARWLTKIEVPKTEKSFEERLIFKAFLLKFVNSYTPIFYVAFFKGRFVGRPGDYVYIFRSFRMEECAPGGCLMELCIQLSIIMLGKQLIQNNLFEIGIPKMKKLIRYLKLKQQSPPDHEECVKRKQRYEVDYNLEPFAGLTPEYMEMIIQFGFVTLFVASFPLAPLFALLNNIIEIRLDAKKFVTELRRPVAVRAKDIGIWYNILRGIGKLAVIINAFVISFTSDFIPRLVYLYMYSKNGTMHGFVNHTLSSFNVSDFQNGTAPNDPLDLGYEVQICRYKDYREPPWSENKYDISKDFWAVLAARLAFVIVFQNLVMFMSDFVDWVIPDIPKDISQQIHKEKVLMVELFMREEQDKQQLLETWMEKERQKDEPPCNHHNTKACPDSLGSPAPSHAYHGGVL
The experiment in a line: Inhibition of human ANO1 channel expressed in HEK293 cells incubated for 10 mins by FLIPR assay. The format is cell-based. The procedure, abridged:
(§3)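 HEK293 cells expressing human ANO1, 50,000 cells/well, plated overnight. Loaded with FLIPR Red membrane-potential dye in HEPES-buffered saline (pH 7.4) for 40-60 min at room temperature. Compound added for 10 min at room temperature, final DMSO 0.5%.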

The test system of data set [12] is U-251. The data set is described as follows: Antiproliferative activity against human U251 cells overexpressing ANO1 assessed as reduction in cell viability at 100 uM measured after 72 hrs by Celltiter-glo assay. Type of data set: functional. In short, it runs like this:
as §1

The target of data set [13] is T3, Anoctamin-1 (Homo sapiens) (UniProt Q5XXA6).
T3 sequence (whole entry): T2 sequence (Q5XXA6 whole entry)
The experiment in a line: Inhibition of human ANO1 channel expressed in HEK293 cells at 10 uM incubated for 10 mins by FLIPR assay relative to control. The format is cell-based. In short, it runs like this:
as §3

Data set [14] relates to U138-MG. The experiment in a line: Antiproliferative activity against human U138 cells overexpressing ANO1 assessed as reduction in cell viability at 100 uM measured after 72 hrs by Celltiter-glo assay. Type of data set: functional. In short, it runs like this:
as §1

For data set [15], the target named is T2, Anoctamin-1. The data set is described as follows: Inhibition of human ANO1 expressed in FRT cells assessed as inhibition of ATP-induced channel current treated 20 mins prior to ATP challenge and measured by pacth-clamp technique. Type of data set: cell-based.

The term GI50 denotes the concentration giving 50% growth inhibition. Broadly, the inhibition is the share of the control response that was lost under treatment. A word on the IC50: it is the concentration that inhibits the measured activity by half. Turning to `CC(C)(C)C1CCc2c(sc(NC(=O)c3ccco3)c2C(=O)O)C1` (stereo unspecified), the values for the GI50 in the data set with U-251 [1] and in the data set with U138-MG [5] were 41.9 µM and 89.4 µM, respectively. The inhibition at 72 h, 100 µM in data set [2] was less than 50%. Also, the inhibition at 10 µM with U-251 [3] (U-251, 336 h, time 14 day) was found to be 72.7%; in the data set with U-251 [7], 28.3%; with U-251 [8], 34.8%. The inhibition result with U-251 [4] and with U-251 [9] was “inactive” each time. The inhibition at 100 µM in the data set on U-87 MG was less than 50%; in the data set on U-251 [10] (U-251, 336 h, time 14 day), 72.7%. The half-maximal inhibitory concentration (IC50) at Anoctamin-1 [6] is 1530 nM.
As to `CC(C)(C)C(=O)Nc1sc2c(c1C(N)=O)CCCCC2`, the inhibition at 72 h, 100 µM in data set [2] was less than 50%. Besides, the IC50 is 4.79 µM at Anoctamin-1 [11] and 4070 nM on Anoctamin-1 [6]. The inhibition at 100 µM in the data set on U-251 [12], in the data set on U-87 MG and with U138-MG [14] was less than 50% each time. This compound also yielded an inhibition in [13] of 67.9%.
For `CCc1c(C)nc(SCC(=O)Nc2ncc(-c3ccc(OC)cc3)s2)nc1O`, in the data set on U-251 [1], the GI50 came out at 79.3 µM. Also, the inhibition at 72 h, 100 µM in data set [2] is less than 50%. For the same compound, the half-inhibitory concentration (IC50) was 2.6 µM at Anoctamin-1 [11], 2740 nM at Anoctamin-1 [6] and 1100 nM on Anoctamin-1 [15]. The inhibition entry in the data set on U-251 [3] (time 14.0 day), in the data set on U-251 [4] and in the data set on U-251 [10] (time 14.0 day) was “inactive” in each case. Besides, the inhibition in data set [13] is 63.9%. Moreover, the inhibition at 100 µM with U-87 MG and in the data set on U138-MG [14] was less than 50% in each case. The inhibition at 10 µM was determined as 19.2% with U-251 [7] and 26.5% in the data set with U-251 [8].
